The values below come from PubChem BioAssay AID504382 (The Scripps Research Institute Molecular Screening Center, 2011).

Hit rate of the full screen: of about 2,500 compounds, about 460 (18%) were called active. A selection follows. A number with no mark means an inactive call.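 How the source made its calls: active means mean activation above a cutoff of low control average plus 3 SD from the earlier screen (cut at about 12% in these data); inactive means the rest.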

This test in a line: compound fluorescence interference without thin filaments, confirmation, artefact control for cardiac RTF calcium sensitizer project, biochemical (AID 504382). The settings on record: IANBD fluorescence interference counterscreen, buffer, EC20 Ca2+; at 7.2 µM; hits give high values; scaled: EC20 calcium 0, EC100 calcium 100. The method in brief:
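Doses – one dose of 7.2 µM, 0.7% DMSO · Buffer or medium – MOPS/KCl/MgCl2/EGTA/NTA/DTT buffer, pH 7.2 · Probe or stimulus – Ca2+ fixed at EC20, 0.472 mM · Measured by – fluorescence intensity, excitation 480 nm, emission 540 nm · Read-out – fluorescence interference versus control range · Timing – 15 min compound exposure at 25 °C · Replication – triplicate wells per compound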
In general terms: A counterscreen serves to expose hits that act by an unwanted route or on another target.
`CC(=O)/C(C=Nc1noc(C)c1Br)=C(\C)O`: the fluorescence artifact activation was 11.4%.

Regarding `COc1cc(/C=C(\C#N)c2nc3ccccc3s2)ccc1OCC(=O)Nc1ccccc1`, the fluorescence artifact activation is 36.6% (active). On to `O=C(Nc1ccccc1)NC1CS(=O)(=O)CC1O` (stereo not drawn), for which the fluorescence artifact activation was 32.8% (active).

Regarding `O=C(CSc1nc2ccccc2s1)NNC(=S)Nc1ccccc1`, the fluorescence artifact activation is 193% (active). On to `O=[N+]([O-])c1ccc(/C=C/C2=NN(c3ccccc3)C(c3ccco3)C2)cc1` (stereo not drawn), for which the fluorescence artifact activation was 6.35%.

In the case of `CCCCN(C(=O)c1ccc2c(c1)OCCO2)c1c(N)n(CCCC)c(=O)[nH]c1=O`, the fluorescence artifact activation is -0.02%. The same measure for `O=[N+]([O-])c1ccc(N/N=C\c2ccccc2OCc2ccccc2)cc1`: 5.45%. Consider `COc1ccc(N(CC(=O)Nc2ccccc2C(=O)NCC(C)C)S(C)(=O)=O)cc1`, for which the fluorescence artifact activation was 0.65%. In the case of `CCOC(=O)Cn1nc2sc3ccccc3n2c(=O)c1=O`, the fluorescence artifact activation was -0.05%.

Take `O=S(=O)(/N=C(/Nc1nc2ccccc2s1)c1ccccc1)c1ccc(F)cc1`: the fluorescence artifact activation was 0.13%. The same measure for `O=C1c2ccccc2C(=O)N1CC1=NCCc2ccccc21`: 0.03%. For the compound `CCOc1ccccc1N1CCN(CC(=O)N(CC(C)C)c2c(N)n(CC(C)C)c(=O)[nH]c2=O)CC1`, the fluorescence artifact activation is 13.8% (active). Take `Cn1nc([N+](=O)[O-])c(C(C#N)c2ccccn2)c(Cl)c1=O` (stereo not drawn): the fluorescence artifact activation is -0.03%.

Turning to `Cc1ccc(C(=O)NN2C(=O)/C(=C/c3cn(C)c4ccccc34)SC2=S)cc1`, the fluorescence artifact activation is 7.41%. Regarding `COCCN=c1scc(-c2cc(OC)c(OC)c(OC)c2)n1/N=C/c1c(C)[nH]c2ccccc12`, the fluorescence artifact activation was 21.1% (active). With `O=C(NCC1CCCO1)c1ccc2c(c1)C(=O)N(c1cccc([N+](=O)[O-])c1)C2=O` (stereo not drawn), the fluorescence artifact activation was 14% (active). As to `Cc1ccc(C)c(N2CCN(C(=O)CN3C(=S)NC(C)(C)CC3C)CC2)c1` (stereo not drawn), the fluorescence artifact activation is 8.59%.

With `CC(C)CC1=NN2C(=N)/C(=C\c3coc4ccccc4c3=O)C(=O)N=C2S1`, the fluorescence artifact activation was 2.69%. The same measure for `O=c1c2ccccc2nc(SCc2nc(-c3ccccc3)no2)n1-c1ccc(F)cc1`: 0.14%; for `Oc1sc(C=Nc2ccccc2)c2ccccc12`: -0.05%; for `COc1ccc(CN(Cc2cccn2C)S(=O)(=O)c2ccccc2)cc1`: 0.19%. Turning to `O=C(N/N=C/c1sc(N2CCOCC2)nc1-c1ccccc1)c1cccc(S(=O)(=O)N2CCCC2)c1`, the fluorescence artifact activation was 0%. For `Cn1c(-c2ccc(C=O)s2)nc2c3ccccc3c3ccccc3c21`, the fluorescence artifact activation is 5.75%. `Cc1cccc(N=Cc2[nH]c3ccc(Br)c(Cl)c3c2O)c1`: the fluorescence artifact activation is 0.01%.

`O=c1cc2oc3cc(O)c(O)cc3c(-c3ccccc3O)c-2cc1O`: the fluorescence artifact activation was 0.4%. `O=C(Nc1ccccc1OC(=O)c1ccccc1)c1ccccc1`: the fluorescence artifact activation was 45% (active). The same measure for `c1ccc2c(c1)CCCN2Cc1nnnn1CC1CCCO1` (stereo not drawn): 0.36%; for `Cc1cc(/C=C2\SC(=S)N(Cc3ccco3)C2=O)c(C)n1-c1ccccc1`: 3.1%. For `Cc1ccc(NC(=O)c2cc(C(=O)c3cc(Cl)ccc3O)cn(-c3ccc(C)cc3)c2=O)cc1` the value was 3.68%; for `CN(C)CCNC(=O)c1c(CSc2ccc(Cl)cc2)noc1C(=O)NCc1ccccc1`, 0.05%. For the compound `Cc1onc(-c2ccccc2Cl)c1C(=O)N(Cc1ccc(N(C)C)cc1)C(C)C`, the fluorescence artifact activation is 2.44%. Take `CCOc1ccc(C2CC(c3c(O)c4ccccc4oc3=O)=NN2c2ccccc2)cc1OC` (stereo not drawn): the fluorescence artifact activation was 5.17%.

`C=CCn1c(=O)c(C(=O)NCCNCC)c(O)c2ccccc21`: the fluorescence artifact activation was 0.84%. Turning to `COc1ccc(/C=c2\s/c(=C/C(=O)c3ccc(C)cc3)[nH]c2=O)cc1OC`, the fluorescence artifact activation was 0.04%. For `COc1ccc(/C=N/NC(=O)c2cc(OC)c(OC)c(OC)c2)cc1CN1CCc2cc(OC)c(OC)cc2C1C` (stereo not drawn) the value was 7.53%; for `COc1ccc(-n2c(O)c(/C=N/NS(=O)(=O)c3ccc(C)c([N+](=O)[O-])c3)c3ccccc3c2=O)cc1OC`, -0.02%.

For `O=C1/C(=C/C=C/c2ccccc2)Oc2c1ccc(O)c2CN1CCN(CCO)CC1`, the fluorescence artifact activation was 46.6% (active).

As for `O=C1c2ccsc2SCCN1Cc1ccc(F)cc1`, the fluorescence artifact activation is 7.58%. Take `CC1(C)NC(=O)N(CCCCOc2ccc(Cl)cc2)C1=O`: the fluorescence artifact activation was 0.28%. For `NC(=O)c1ccccc1N/C=C/C(=O)c1ccc(Cl)cc1Cl` the value was 1.35%. In the case of `CCCCN1C(=O)/C(=C/C=C2/CC(C)(C)CN2C)SC1=S`, the fluorescence artifact activation was -0.02%.

In the case of `N#CC1=C(N)OC2=C(CC/C2=C\c2ccccc2)C1c1ccccc1` (stereo not drawn), the fluorescence artifact activation was 1.94%. Take `C[C@H](CO)N1C[C@H](C)[C@@H](CN(C)C(=O)Nc2ccccc2)Oc2ccc(NC(=O)Nc3ccc4c(c3)OCO4)cc2C1=O`: the fluorescence artifact activation was -0.07%. The same measure for `O=C(CSc1nncc2ccccc12)Nc1ccc(F)cc1`: 51.6% (active); for `O=C(/C=C/c1cn(CC(O)CN2CCCCCC2)c2ccccc12)c1cccs1` (stereo not drawn): 5.69%. With `CCN(CC)C1=CC2=CC(=C(C#N)C#N)CCC2CC1` (stereo not drawn), the fluorescence artifact activation is 0.13%. In the case of `CC1=CC(=C(C#N)C#N)C=C(C)N1Cc1ccc(Cl)cc1`, the fluorescence artifact activation was 10.8%. For `CCc1ccc[n+](-c2[nH]c(=O)sc2/C=N/NC([S-])=Nc2ccccc2)c1` the value was 19.1% (active). Regarding `CCCCOc1ccc(C2OC34CCCCC3C(C#N)(C#N)C2(C#N)C(=N)O4)cc1` (stereo not drawn), the fluorescence artifact activation was 0.1%. As for `COc1ccc(C2=NN(C(=O)CSc3ncccn3)C(c3ccc(C)cc3)C2)cc1` (stereo not drawn), the fluorescence artifact activation was 202% (active). As to `Cn1cc(/C=C2\SC(=S)N(NC(=O)c3ccccc3Cl)C2=O)c2ccccc21`, the fluorescence artifact activation was 6.42%. The same measure for `O=C(NCc1nnc(SCC(=O)N2CCCCCC2)o1)c1ccco1`: 8.13%; for `Cc1c(Cl)c([N+](=O)[O-])nn1CC(=O)N1CCN(C23CC4CC(CC(C4)C2)C3)CC1`: 0.69%. Take `O=C(Oc1ccc2c(c1)O/C(=C\c1ccncc1)C2=O)c1ccccc1`: the fluorescence artifact activation was 33% (active). `O=C1c2ccccc2-c2c1cccc2C(=O)N1CCCCCC1`: the fluorescence artifact activation is 0.15%. For the compound `CCOC(=O)C(=O)Nc1nnc(COc2ccccc2)s1`, the fluorescence artifact activation is -0.01%. With `CC1=CC(=C(C#N)c2nc3ccccc3s2)C=C(C)N1c1ccc(F)cc1`, the fluorescence artifact activation is 11.2%. For `O=C(CSc1ccc(Cl)cc1)Nc1cccc(NC(=O)c2ccco2)c1` the value was 0.39%; for `COc1ccc(C(=O)O)cc1S(=O)(=O)NCCc1ccccn1`, 0.58%. The same measure for `O=C(c1ccccn1)N(Cc1cccs1)C1(C(=O)NC2CCCCC2)CCCCC1`: 0.12%; for `CCOC(=O)C1=C(C)N=c2s/c(=C/c3ccc(OCC(=O)O)c(OC)c3)c(=O)n2C1c1ccc(Cl)cc1` (stereo not drawn): -0.04%; for `CC(C)(CN1CCc2ccccc2C1)NS(=O)(=O)c1ccc(Cl)cc1`: 0.2%. For the compound `COc1cccc(/C=C/C(=C2\C(=O)N(c3ccccc3)N=C2C)c2ccc(Br)cc2)c1OC`, the fluorescence artifact activation is 0.1%. For `N#Cc1cccc(NC(=O)CSc2ccc3c4c(cccc24)C(=O)c2ccccc2-3)c1`, the fluorescence artifact activation is 0.19%. In the case of `Cc1[nH]c(=S)c(C#N)c(C)c1CCC#N`, the fluorescence artifact activation was 10.6%. For `CCN(CC)c1ccc(/C=C(\C#N)C(=O)c2ccc(Br)cc2)cc1` the value was -0.11%; for `COC(=O)N1c2ccccc2CCc2ccccc21`, 1.49%. For `COC(=O)[C@@]1(Cc2ccc(OC)cc2)[C@@H]2C(=CC(=O)[C@H]2CC(=O)C(=O)N2CCCC2)CN1C(=O)c1ccccc1` the value was 15% (active); for `Cc1ccccc1NC(=O)c1nnn(-c2ccc3c(c2)OCCO3)c1N`, 0.09%. The same measure for `Cc1cc(N/C=C\c2nnnn2-c2ccc(F)cc2)no1`: 233% (active); for `OCCc1c[nH]c2ccccc12`: 0.07%; for `COc1ccc(C2c3ccc(O)cc3Oc3ncn(Cc4ccccc4)c(=N)c32)cc1OC` (stereo not drawn): 0.06%.

For `Nc1ccc2c3c(cccc13)CC2`, the fluorescence artifact activation is 0.07%.

With `Cc1cc[n+](-c2[nH]c(=O)sc2/C=N/N=C(\[O-])c2ccccc2)cc1C`, the fluorescence artifact activation was 3.62%.

Take `Cc1cc(C)nc(SCCCNCc2ccc(Br)cc2)n1`: the fluorescence artifact activation is -0.01%. Consider `COc1ccc(N=Cc2cc3c(cc2O)OC(N)=C(C#N)C3c2ccccc2)cc1` (stereo not drawn), for which the fluorescence artifact activation is 32.9% (active). As for `N#C/C(=C/c1ccc(N2CCCCCC2)o1)c1cccc(F)c1`, the fluorescence artifact activation is 33.8% (active). For `COC(=O)c1ccc2c(c1)NC1=C(C(=O)CC(C)(C)C1)C(c1ccncc1)N2` (stereo not drawn) the value was 0.26%.

`Cc1nc([N+](=O)[O-])c(Br)n1CC(=O)c1ccc2ccccc2c1`: the fluorescence artifact activation was 0.15%. On to `O=C(N/C(=C/c1cn(-c2ccccc2)nc1-c1ccccc1)C(=O)N1CCOCC1)c1ccc(Cl)cc1Cl`, for which the fluorescence artifact activation is 3.44%. Turning to `O=C(O)c1ncc(-c2ccccc2)cn1`, the fluorescence artifact activation is 43.6% (active).

In the case of `CN(C(=O)C1CCC1C(=O)O)c1nc(-c2ccc(Cl)s2)cs1` (stereo not drawn), the fluorescence artifact activation was 21.3% (active). In the case of `CCC1Oc2ccc(C)cc2N(CC(=O)NCc2cccs2)C1=O` (stereo not drawn), the fluorescence artifact activation is -0.08%. For the compound `Cc1cc(C)c(S(=O)(=O)Nc2ccc3[nH]c(=O)[nH]c3c2)c(C)c1`, the fluorescence artifact activation is 3.79%. The same measure for `COc1ccc(C2NN=C(c3c[nH]c4ccccc34)C2O)cc1` (stereo not drawn): 8.63%; for `NC(=O)NNC1=Nc2cccc3cccc1c23`: 1.01%; for `CCn1nnnc1SCC(=O)N1CCCc2ccccc21`: 0.01%. Take `CCCC[C@H]1COCCS(=O)(=O)N1Cc1ccc(F)cc1`: the fluorescence artifact activation was 0.08%. Consider `O=C(c1ccccc1)N1CCCCC1`, for which the fluorescence artifact activation was 2.65%. For `CC(C)CN(C(=O)CCCc1nc2ccccc2c(=O)[nH]1)c1c(N)n(Cc2ccccc2)c(=O)[nH]c1=O` the value was 0.01%.

For `CCCN(CCC)CC(O)Cn1cc(/C=C/C(=O)c2cccs2)c2ccccc21` (stereo not drawn), the fluorescence artifact activation was 0.1%. As to `Cc1cc(NC(=O)COC(=O)C(Cc2ccccc2)NC(=O)c2ccco2)no1` (stereo not drawn), the fluorescence artifact activation is 9.69%. On to `COc1ccc(-c2nn(-c3ccccc3)cc2/C=N/NC(N)=S)cc1OC`, for which the fluorescence artifact activation was 8.19%. On to `CCN(CC)c1ccc2cc(C(=O)Nc3ccccn3)c(=O)oc2c1`, for which the fluorescence artifact activation was -0.06%. For `CCN(CC)Cc1c(O)ccc2c1O/C(=C\C=C\c1ccccc1)C2=O` the value was 0.87%. On to `CC1(c2cccc(Br)c2)NC(=O)NC1=O` (stereo not drawn), for which the fluorescence artifact activation is 16.7% (active). `COc1ccc(N(C(=O)c2ccc(C)cc2)S(=O)(=O)c2cccs2)cc1`: the fluorescence artifact activation is 54.9% (active). Turning to `CCc1ccc(NC(=O)C2CCN(S(=O)(=O)c3ccc4[nH]c(=O)ccc4c3)CC2)cc1`, the fluorescence artifact activation was 0.08%.
